Measurements from article PMC4804314 (Pharmacology Research & Perspectives, 2016).

Experiments:
[1] = test system: sandwich‐cultured human hepatocytes; experiment: Hepatobiliary disposition in sandwich-cultured human hepatocytes; assay type: in vitro ADME
Summary of the method: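 Sandwich-cultured human hepatocytes from three donor liver preparations, cultured 6 days. [14C]-test compound was applied at 10 and 250 μmol/L, with [3H]-taurocholate as transporter-function control and LDH release as cytotoxicity check. Radioactivity was read by LSC. Accumulation is mean ± SD of triplicate wells. BEI, CLbiliary, intracellular concentration and Cic/Cec were derived.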

[2] = test system: sandwich‐cultured hepatocytes; experiment: Cytotoxicity test with lactate dehydrogenase; assay type: cell-based; conditions: 250 μmol/L, up to 24 h
[3] = Plasma pharmacokinetics in rat after i.v. bolus; assay type: in vivo, Wistar rat; conditions: for clearance / half-life: in vivo
Summary of the method: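 Wistar rats, intravenous bolus. Plasma was sampled at 0.1, 0.25, 0.5, 1, 2, 4 and 6 h postadministration.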

[4] = Metabolite profiling of mouse plasma, urine and feces by radio-HPLC; assay type: in vivo, mouse (NMRI); conditions: for dose excreted: NMRI, mouse
Summary of the method: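 Mouse samples after i.v. [14C]-test compound, 2.5 mg/kg. Plasma at 0.1 and 0.25 h was extracted twice with ethanol. Fecal precipitates were sonicated with ethanol at 40°C/2 h, and unextracted residue was combusted. Extracts ran on isocratic radio-HPLC: acetonitrile/0.05 mol/L ammonium acetate pH 4 (19/80, v/v), RP8e column, 1 mL/min, UV 230 nm plus radiodetector. Excreted radioactivity was given as % dose.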

[5] = test system: human suspension hepatocytes; experiment: Uptake into human suspension hepatocytes; assay type: in vitro ADME
Summary of the method: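 Cryopreserved human hepatocytes in suspension, transporter function verified by the supplier. Test compound was applied at 10 μmol/L, 250 μmol/L and 10 mmol/L for 1 to 30 or 90 min. Cells were separated from buffer by the oil-layer method, and drug in both compartments was quantified over time by LC/MS/MS. Nonspecific transporter inhibition used rifampicin 20 μmol/L, cyclosporine A 20 μmol/L and quinidine 100 μmol/L.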

[6] = Physicochemical properties
[7] = 10 μM, donor 1, 20 min, mean ± SD of triplicate wells
[8] = 10 μM, donor 2, 20 min, mean ± SD of triplicate wells
[9] = 10 μM, donor 3, 20 min, mean ± SD of triplicate wells
[10] = 10 μM, mean ± standard error of 3 donors, 20 min
[11] = 250 μM, donor 1, 20 min, mean ± SD of triplicate wells
[12] = 250 μM, donor 2, 20 min, mean ± SD of triplicate wells
[13] = 250 μM, donor 3, 20 min, mean ± SD of triplicate wells
[14] = 250 μM, mean ± standard error of 3 donors, 20 min

Structure (SMILES): CC(C)[C@H]1C(=O)N[C@@H](CCCN=C(N)N)C(=O)NCC(=O)N[C@@H](CC(=O)O)C(=O)N[C@H](Cc2ccccc2)C(=O)N1C [cilengitide, cyclo‐(Asp‐D‐Phe‐N‐MeVal‐Arg‐Gly)]
- biliary efflux (as determined by BEI and CLbil) [1]: negligible
- BEI ([1]; 10 μM, donor 1, 20 min): 2.42%
- CLbiliary ([1]; 10 μM, donor 1, 20 min): 7.2 mL/day/kg
- Intracellular concentration ([1]; 10 μM, donor 1, 20 min): 1.70 µM
- Cellular accumulation Avg. [1, 7]: 13.7 ± 1.8 pmol/mg
- Total accumulation Avg. [1, 7]: 14.0 ± 1.5 pmol/mg
- BEI ([1]; 10 μM, donor 2, 20 min): 2.30%
- CLbiliary ([1]; 10 μM, donor 2, 20 min): 5.8 mL/day/kg
- Intracellular concentration ([1]; 10 μM, donor 2, 20 min): 0.52 µM
- Cellular accumulation Avg. [1, 8]: 4.17 ± 0.33 pmol/mg
- Total accumulation Avg. [1, 8]: 4.27 ± 0.46 pmol/mg
- BEI ([1]; 10 μM, donor 3, 20 min): 16.6%
- CLbiliary ([1]; 10 μM, donor 3, 20 min): 18.7 mL/day/kg
- Intracellular concentration ([1]; 10 μM, donor 3, 20 min): 0.56 µM
- Cellular accumulation Avg. [1, 9]: 4.53 ± 0.38 pmol/mg
- Total accumulation Avg. [1, 9]: 5.44 ± 3.31 pmol/mg
- BEI [1, 10]: 7.12 ± 4.76%
- CLbiliary [1, 10]: 10 ± 4.3 mL/day/kg
- Cellular accumulation Avg. [1, 10]: 7.47 ± 3.12 pmol/mg
- Intracellular concentration [1, 10]: 0.926 ± 0.386 µM
- Total accumulation Avg. [1, 10]: 7.90 ± 3.07 pmol/mg
- BEI ([1]; 250 μM, donor 1, 20 min): 20.4%
- CLbiliary ([1]; 250 μM, donor 1, 20 min): 40.3 mL/day/kg
- Intracellular concentration ([1]; 250 μM, donor 1, 20 min): 22.7 µM
- Cellular accumulation Avg. [1, 11]: 183 ± 27 pmol/mg
- Total accumulation Avg. [1, 11]: 230 ± 28 pmol/mg
- BEI ([1]; 250 μM, donor 2, 20 min): 8.75%
- CLbiliary ([1]; 250 μM, donor 2, 20 min): 7.2 mL/day/kg
- Intracellular concentration ([1]; 250 μM, donor 2, 20 min): 10.4 µM
- Cellular accumulation Avg. [1, 12]: 84.0 ± 12.1 pmol/mg
- Total accumulation Avg. [1, 12]: 92.1 ± 5.7 pmol/mg
- BEI ([1]; 250 μM, donor 3, 20 min): 15.6%
- CLbiliary ([1]; 250 μM, donor 3, 20 min): 18.7 mL/day/kg
- Intracellular concentration ([1]; 250 μM, donor 3, 20 min): 15.2 µM
- Cellular accumulation Avg. [1, 13]: 122 ± 14 pmol/mg
- Total accumulation Avg. [1, 13]: 145 ± 5.9 pmol/mg
- BEI [1, 14]: 14.9 ± 3.4%
- CLbiliary [1, 14]: 21.6 ± 10 mL/day/kg
- Cellular accumulation Avg. [1, 14]: 130 ± 29 pmol/mg
- Intracellular concentration [1, 14]: 16.1 ± 3.6 µM
- Total accumulation Avg. [1, 14]: 156 ± 3 pmol/mg
- biotransformation by HPLC analysis of supernatant and cell lysate ([1]; 250 μmol/L, 6 and 24 h): no indication for biotransformation
- Intracellular concentration ([1]; exposure at 10 μmol/L): 0.926 ± 0.386 µM
- Intracellular concentration ([1]; exposure at 250 μmol/L): 16.1 ± 3.6 µM
- cell toxicity (LDH in cell culture medium) [2]: does not cause cell toxicity
- clearance as share of hepatic blood flow (hbf) [3]: approximately 20%
- level at 0.1 h ([3]; Wistar, plasma, iv, 2.5 mg/kg): 5360 to 5870 ng/mL
- clearance [3]: 23500 mL/day/kg
- half-life [3]: 30 min
- clearance ([3]; iv, 2.5 mg/kg): ~23500 mL/day/kg
- half-life ([3]; iv, 2.5 mg/kg): 14.4 to 30 min
- dose excreted ([4]; female, feces): 66.2%
- dose excreted ([4]; female, feces, iv, 2.5 mg/kg): 66%
- dose excreted ([4]; female, urine, iv, 2.5 mg/kg): 28%
- unchanged drug in feces (fecal/biliary secretion) ([4]; male mice): 87.2 % of the administered dose
- dose excreted ([4]; male, feces, iv, 2.5 mg/kg): 87%
- dose excreted ([4]; male, urine, iv, 2.5 mg/kg): 7%
- active uptake in human hepatocytes [5]: no active uptake
- dependency of uptake on drug concentration ([5]; 10 μmol/L, 250 μmol/L and 10 mmol/L): no clear dependency on drug concentration
- effect of inhibitor cocktail on distribution into hepatocytes ([5]; 20 μmol/L rifampicin, 20 μmol/L cyclosporine A, 100 μmol/L quinidine): no relevant inhibition
- time after which distribution into hepatocytes was almost complete ([5]; human suspension hepatocytes): 1 to 4 min
- uptake into human hepatocytes ([5]; suspension, 10 μmol/L, 250 μmol/L and 10 mmol/L): minor
- solubility [6]: high
- partition coefficient Po/w ([6]; octanol–water): 0.0096
